Shown are actives, neighbours in structure and some others; about 3.3% of the full set was active somewhere.
rCAG RNA binder: r(CAG) repeat RNA binding. TO-PRO-1 dye displacement fluorescence. inhibition, % at 3 µM. 370,000 compounds, 1.3% hits. AID 651821;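 active means inhibition above the plate cutoff, the mean of all test compounds on that plate plus 3 SD, cut at about 35% in these data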;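 further: 0% = DMSO alone and 100% = 100 µM mitoxantrone as full dye displacement; higher means more dye released from RNA so lower well fluorescence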
SIAE inh: human SIAE inhibition, primary screen | 370,000 compounds, 0.69% hits | inhibition, % at 9.66 µM | SIAE FP-Rh probe binding, fluorescence polarization | Q9HAT2;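 active means inhibition above a cutoff: mean of compounds within the control limits plus 3 SD of those, cut at about 17% in these data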;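 further: 0% = plate median of compound wells and 100% = probe without SIAE protein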
ABHD4 inh: inhibits mouse alpha/beta hydrolase domain 4 | Q8VD66 | purified mABHD4, FP-Rh probe fluorescence polarization | inhibition, % at 8.92 µM | 370,000 compounds, 0.54% hits | AID 720543;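 active means inhibition exceeding the mean over every tested compound plus 3 SD, cut at about 30% in these data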;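 further: 0% = plate median of compound wells and 100% = S159A mutant with DMSO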
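Assay system: mouse ABHD4 enzyme, wild type / Also added: fluorescent activity-based probe FP-Rh / Doses: single nominal dose of 8.92 µM, 0.89% DMSO final / Timing: 45 min compound pre-incubation plus 60 min probe step, 25 °C / Signal: FP readout, ex 525 nm / em 598 nm / Control set: S159A mutant/DMSO as 100%, compound-well median as 0%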
PRMT1 FP inh: inhibitors of human PRMT1; Q99873; recombinant PRMT1, activity-based probe fluorescence polarization; inhibition, % at 2.79 µM; 370,000 compounds, 1.3% hits;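 active means inhibition above about 21% made by adding two undisclosed values, limit read from the data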
Target sequence (Q99873 whole entry, looked up): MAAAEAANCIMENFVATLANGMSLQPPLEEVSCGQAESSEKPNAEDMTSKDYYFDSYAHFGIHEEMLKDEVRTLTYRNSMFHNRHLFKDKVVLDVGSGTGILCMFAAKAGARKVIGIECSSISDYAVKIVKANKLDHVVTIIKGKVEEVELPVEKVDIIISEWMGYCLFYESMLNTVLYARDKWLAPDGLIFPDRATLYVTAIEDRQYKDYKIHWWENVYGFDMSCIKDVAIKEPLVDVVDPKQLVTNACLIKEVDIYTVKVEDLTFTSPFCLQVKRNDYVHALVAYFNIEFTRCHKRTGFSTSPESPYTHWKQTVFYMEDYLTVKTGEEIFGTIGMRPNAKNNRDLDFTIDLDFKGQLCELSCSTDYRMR
TCR-CD3 inh: inhibitors of human TCR-CD3 interaction; TAMRA-labeled TCR probe fluorescence, biochemical; inhibition, % at 9.4 µM; 360,000 compounds, 0.37% hits; AID 651800; in the data active means inhibition above about 19%;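 further: recombinant mutant TCR 2C K166C tagged with TAMRA read by polarization; 0% = receptor in buffer alone and 100% = receptor with positive control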
PRMT1 confirm: PRMT1 (human) inhibition, FP confirmation. shares compounds with PRMT1 FP inh. recombinant His-PRMT1, activity-based probe fluorescence polarization. inhibition, % at 2.79 µM. 3,300 compounds, 42% hits;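 active means mean inhibition across replicates above the hit cutoff derived for the earlier primary screen, cut at about 22% in these data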
Starred values were filed as active, the others as inactive.

`C/C(C=NNC(=O)CSc1nnc(-c2ccc(Cl)cc2)n1-c1ccccc1)=C\c1ccccc1` gave rCAG RNA binder 9, SIAE inh -5, ABHD4 inh -5 and PRMT1 FP inh -5.
COc1ccccc1NS(=O)(=O)c1cc(NC(=O)c2sc3cc(Cl)ccc3c2Cl)ccc1C was read as rCAG RNA binder 6, SIAE inh -2, ABHD4 inh -11, PRMT1 FP inh -5 and TCR-CD3 inh -6.
`CC(=O)C1=C(C)Nc2cc(C(F)(F)F)ccc2S1` gave rCAG RNA binder 8, SIAE inh -3, ABHD4 inh 5, PRMT1 FP inh 28*, TCR-CD3 inh 1 and PRMT1 confirm 13.
`CC(=O)NC1C(=O)N=C(SCC(=O)Nc2c(C)cccc2C)NC1=O` (stereo unspecified) gave rCAG RNA binder 0, SIAE inh -1, ABHD4 inh 10, PRMT1 FP inh 42*, TCR-CD3 inh -3 and PRMT1 confirm 15.
`Cc1ccc(Cl)cc1NC(=O)CSC(N)=O` gave rCAG RNA binder 2, SIAE inh 0, ABHD4 inh 2, PRMT1 FP inh 41*, TCR-CD3 inh -4 and PRMT1 confirm 99*.
O=C(CC1SC(=O)NC1=O)Nc1ccc(Cl)cc1 (stereo unspecified) was read as rCAG RNA binder 13, SIAE inh 1, ABHD4 inh -6, PRMT1 FP inh 40*, TCR-CD3 inh 6 and PRMT1 confirm 39*.
Screening C[C@H]1[C@@H](NS(=O)(=O)c2ccccc2[N+](=O)[O-])CC[C@@]23CCCN2C(=O)CCC[C@@H]13 returned SIAE inh -6, ABHD4 inh 2 and PRMT1 FP inh 0.
For CCCC#Cc1ccc(CC[C@H]2O[C@H]3CC[C@@H](CO)O[C@H]3C[C@H]2NC(=O)CN2CCOCC2)cc1 the results were rCAG RNA binder 0, SIAE inh -3, ABHD4 inh -5 and PRMT1 FP inh 0.
Screening COC(=O)[C@]12C[C@H](CC(=O)NCc3ccccc3)C(=O)N(Cc3ccc(Cl)cc3Cl)C1=C[C@H](C1CCCC1)O[C@@H]2C returned rCAG RNA binder 5, SIAE inh -6, ABHD4 inh -7 and PRMT1 FP inh 1.
For COC(=O)[C@H](Cc1ccccc1)N1Cc2ccccc2Oc2cc(Br)ccc2S1(=O)=O the results were rCAG RNA binder 8, SIAE inh -2, ABHD4 inh -8, PRMT1 FP inh 0 and TCR-CD3 inh 1.
For CCOc1cc(/C=C2/C(=N)N3C=CSC3=NC2=O)ccc1OCCCOc1ccccc1C the results were rCAG RNA binder 2, SIAE inh -4, ABHD4 inh -4, PRMT1 FP inh 0 and TCR-CD3 inh -9.
Screening COc1ccc2c(c1)CO[C@H]([C@H](O)COC(C)=O)[C@H]2/C=C/c1ccccc1 returned rCAG RNA binder 3, SIAE inh 13, ABHD4 inh -1 and PRMT1 FP inh 4.
For COC(=O)[C@]12C[C@H](CC(=O)NCCCN3CCCC3=O)C(=O)N(Cc3ccc(Cl)cc3Cl)C1=C[C@H](C(C)(C)C)O[C@@H]2C the results were rCAG RNA binder 1, SIAE inh -6, ABHD4 inh -2 and PRMT1 FP inh 0.
For COc1ccc(CNC(=O)CSC(=S)N2CCCC2)cc1 the results were rCAG RNA binder -5, SIAE inh -4, ABHD4 inh -6, PRMT1 FP inh 3 and TCR-CD3 inh -2.
COc1ccc(N2C(=O)CC(NCCNc3ccc([N+](=O)[O-])cn3)C2=O)cc1 (stereo unspecified) was read as rCAG RNA binder 4, SIAE inh 0, ABHD4 inh 3, PRMT1 FP inh 36*, TCR-CD3 inh 2 and PRMT1 confirm 8.
`CC(=O)OCC1=C(C(=O)O)N2C(=O)[C@@H](NC(=O)Cc3ccccc3)[C@H]2SC1` gave rCAG RNA binder 8, SIAE inh -4, ABHD4 inh 4, PRMT1 FP inh 27*, TCR-CD3 inh 5 and PRMT1 confirm 11.
`CCN(CC)c1ccc(C=Nc2ccc(C)cc2)c(O)c1` gave rCAG RNA binder 0, SIAE inh -4, ABHD4 inh 10, PRMT1 FP inh 1 and TCR-CD3 inh 8.
Cc1cc2c(nc1C)CCCN2S(=O)(=O)c1ccc(C#N)cc1 was read as rCAG RNA binder 1, SIAE inh -3, ABHD4 inh 3, PRMT1 FP inh 2 and TCR-CD3 inh 0.
COc1ccc(OCC(=O)NC(=S)Nc2ccc(S(=O)(=O)Nc3cc(C)on3)cc2)cc1 was read as rCAG RNA binder 1, SIAE inh 3, ABHD4 inh 0, PRMT1 FP inh 0 and TCR-CD3 inh -3.
For O=c1c2ccccc2sn1-c1cccc(Cl)c1 the results were rCAG RNA binder 3, SIAE inh -7, ABHD4 inh 4, PRMT1 FP inh 82*, TCR-CD3 inh 2 and PRMT1 confirm 84*.
Screening Cc1ccccc1CN1CCCCC(NC(=O)c2ccccc2F)C1=O (stereo unspecified) returned rCAG RNA binder 3, SIAE inh 1, ABHD4 inh 5 and PRMT1 FP inh 4.
Screening CNC(=O)COC(=O)c1cc(-c2ccco2)nc2ccccc12 returned rCAG RNA binder 18, SIAE inh 7, ABHD4 inh 18, PRMT1 FP inh 12 and TCR-CD3 inh 18.
For Cc1ccc(NC(=O)CN2C(=O)N/C(=C/c3ccc(C)o3)C2=O)cc1 the results were rCAG RNA binder 26, SIAE inh 14, ABHD4 inh 10, PRMT1 FP inh 76*, TCR-CD3 inh 2 and PRMT1 confirm 16.
Screening CCOC(=O)C1CCN(C2CC(=O)N(c3ccc(OCC)cc3)C2=O)CC1 (stereo unspecified) returned rCAG RNA binder -6, SIAE inh -2, ABHD4 inh 4, PRMT1 FP inh 45*, TCR-CD3 inh -2 and PRMT1 confirm -6.
Screening O=C(CSC1CC(=O)N(CCc2ccccc2)C1=O)Nc1cccc(Cl)c1 (stereo unspecified) returned rCAG RNA binder 3, SIAE inh 8, ABHD4 inh -27, PRMT1 FP inh 54*, TCR-CD3 inh 10 and PRMT1 confirm 54*.
`Cc1ccccc1C(=O)NC1CCSC1=O` (stereo unspecified) gave rCAG RNA binder 0, SIAE inh -3, ABHD4 inh -4, PRMT1 FP inh -1 and TCR-CD3 inh 6.
`Cc1[nH]n(-c2ccccc2)c(=S)c1C=NCCCN=Cc1c(C)[nH]n(-c2ccccc2)c1=S` gave rCAG RNA binder -1, SIAE inh 12, ABHD4 inh 6, PRMT1 FP inh 81*, TCR-CD3 inh 4 and PRMT1 confirm 44*.
CC(C)c1ccc(CCNC(=O)CSC(=S)N2CCCC2)cc1 was read as rCAG RNA binder -7, SIAE inh -4, ABHD4 inh -17, PRMT1 FP inh 32*, TCR-CD3 inh 0 and PRMT1 confirm 15.
CCCCN=C(N)NC(=O)OCc1ccccc1 was read as rCAG RNA binder -2, SIAE inh -2, ABHD4 inh 0 and PRMT1 FP inh -3.
Screening Cc1ccc(NC(=O)CC2SC3=NCCN3C2=O)cc1 (stereo unspecified) returned rCAG RNA binder 5, SIAE inh 2, ABHD4 inh -5, PRMT1 FP inh 94*, TCR-CD3 inh 0 and PRMT1 confirm 9.
